Calls of active or inactive are those of the source. The rule behind the calls is not given here.
How the values were obtained:
[1] = tested on: MV4-11; test: Induction of apoptosis in human MV4-11 cells harboring FLT3-ITD mutant assessed as increase in early apoptotic cells after 48 hrs by AnnexinV-FITC/Propidium iodide staining based flow cytometric analysis; assay type: functional, cell-based; details: dose 0.03-0.15 µM
[2] = tested on: MV4-11; test: Induction of apoptosis in human MV4-11 cells harboring FLT3-ITD mutant assessed early apoptotic cells at 0.03 uM after 48 hrs by AnnexinV-FITC/Propidium iodide staining based flow cytometric analysis (reference value: 11.84 %); assay type: functional
[3] = tested on: MV4-11; test: Induction of apoptosis in human MV4-11 cells harboring FLT3-ITD mutant assessed necrotic cells at 0.03 uM after 48 hrs by AnnexinV-FITC/Propidium iodide staining based flow cytometric analysis (reference value: 0.45 %); assay type: functional
[4] = tested on: MV4-11; test: Induction of apoptosis in human MV4-11 cells harboring FLT3-ITD mutant assessed late apoptotic cells at […] after 48 hrs by AnnexinV-FITC/Propidium iodide staining based flow cytometric analysis (reference value: 1.56 %); assay type: functional; details: dose 0.15 µM
[5] = tested on: MV4-11; test: Induction of apoptosis in human MV4-11 cells harboring FLT3-ITD mutant assessed necrotic cells at […] after 48 hrs by AnnexinV-FITC/Propidium iodide staining based flow cytometric analysis (reference value: 0.45 %); assay type: functional; details: dose 0.15 µM
[6] = tested on: MV4-11; test: Induction of apoptosis in human MV4-11 cells harboring FLT3-ITD mutant assessed late apoptotic cells at 0.03 uM after 72 hrs by AnnexinV-FITC/Propidium iodide staining based flow cytometric analysis (reference value: 1.48 %); assay type: functional
[7] = tested on: MV4-11; test: Induction of apoptosis in human MV4-11 cells harboring FLT3-ITD mutant assessed necrotic cells at 0.03 uM after 72 hrs by AnnexinV-FITC/Propidium iodide staining based flow cytometric analysis (reference value: 0.53 %); assay type: functional
[8] = tested on: MV4-11; test: Induction of apoptosis in human MV4-11 cells harboring FLT3-ITD mutant assessed viable cells at […] after 72 hrs by AnnexinV-FITC/Propidium iodide staining based flow cytometric analysis (reference value: 90.5 %); assay type: functional; details: dose 0.15 µM
[9] = tested on: MV4-11; test: Induction of apoptosis in human MV4-11 cells harboring FLT3-ITD mutant assessed late apoptotic cells at […] after 72 hrs by AnnexinV-FITC/Propidium iodide staining based flow cytometric analysis (reference value: 1.48 %); assay type: functional; details: dose 0.15 µM
[10] = tested on: MV4-11; test: Induction of cell cycle arrest in human MV4-11 cells harboring FLT3-ITD mutant assessed increase in cell accumulation at G1 phase after 24 hrs by Propidium iodide staining based flow cytometric analysis; assay type: functional
Procedure, shortened: (§1)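 Cells then fixed in ice-cold 70% ethanol, stained with 20 ng/ml propidium iodide, and cell-cycle phases measured by flow cytometry.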

[11] = tested on: MOLM-13; test: Induction of cell cycle arrest in human MOLM-13 cells harboring FLT3-ITD mutant assessed increase in cell accumulation at G1 phase after 24 hrs by Propidium iodide staining based flow cytometric analysis; assay type: functional; procedure, shortened: as §1
[12] = (§2) Induction of apoptosis in human derived Acute myeloid leukemic cells assessed increase in cleaved caspase-3/7 after 16 hrs by Caspase-Glo 3/7 assay; assay type: functional, cell-based; details: Leukemia cell
Procedure, shortened: (§3)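 Expanded primary AML blasts at 300 000 cells/ml treated 16 h; caspase-3/7 activity read by Caspase-Glo 3/7 luminescence and EC50 for apoptosis induction determined.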

[13] = tested on: Leukemia cell; test: as §2; assay type: functional, cell-based; procedure, shortened: as §3
[14] = Antiproliferative activity against relapsed human derived M2 Fab type Acute myeloid leukemic cells harboring FLT3-ITD mutant assessed as reduction in cell viability incubated for 48 hr by CellTiter-Glo assay; assay type: functional, cell-based; details: Leukemia cell
Procedure, shortened: (§4)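 Primary AML peripheral blood or bone marrow mononuclear cells thawed and expanded ex vivo; blasts counted between day 10 and 13, characterised by CD123 FACS and FLT3 genotyping. Blasts treated 48 h; proliferation IC50 read by CellTiter-Glo.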

[15] = Antiproliferative activity against human derived M5b Fab type Acute myeloid leukemic cells assessed as reduction in cell viability incubated for 48 hr by CellTiter-Glo assay; assay type: functional, cell-based; details: Leukemia cell; procedure, shortened: as §4
[16] = Antiproliferative activity against relapsed human derived M5b Fab type Acute myeloid leukemic cells harboring FLT3-ITD mutant assessed as reduction in cell viability incubated for 48 hr by CellTiter-Glo assay; assay type: functional, cell-based; details: Leukemia cell; procedure, shortened: as §4
[17] = Antiproliferative activity against human derived Acute myeloid leukemic cells assessed as reduction in cell viability incubated for 48 hr by CellTiter-Glo assay; assay type: functional, cell-based; details: Leukemia cell
[18] = Antiproliferative activity against relapsed human derived Acute myeloid leukemic cells assessed as reduction in cell viability incubated for 48 hr by CellTiter-Glo assay; assay type: functional, cell-based; details: Leukemia cell; procedure, shortened: as §4
[19] = tested on: MOLM-13; test: Antitumor activity against human MOLM-13 cells harboring FLT-3 ITD mutant xenografted in BALB/c nude mouse assessed as decrease in phosphorylated STAT5 at Y694 residue at 150 mg/kg, po measured after 3 hrs by Western blot analysis; assay type: functional, organism-based
Procedure, shortened: (§5)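 Mice bearing s.c. MOLM-13 xenografts given a single oral dose of 150 mg/kg. Tumours harvested at 3 h; lysates immunoblotted for phospho-FLT3, -STAT3, -STAT5, -Akt and total actin.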

[20] = tested on: MOLM-13; test: Antitumor activity against human MOLM-13 cells harboring FLT-3 ITD mutant xenografted in BALB/c nude mouse assessed as decrease in phosphorylated STAT3 at Y704 residue at 150 mg/kg, po measured after 3 hrs by Western blot analysis; assay type: functional, organism-based; procedure, shortened: as §5
[21] = tested on: MV4-11; test: Antitumor activity against human MV4-11 cells harboring FLT-3 ITD mutant xenografted in BALB/c nude mouse assessed as tumor growth inhibition at 50 mg/kg, po administered daily for 21 days relative to control; assay type: functional; details: MV4-11, 504 h, time 21 day, read-out: TGI
Procedure, shortened: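 Female BALB/c nude mice implanted s.c. in right flank with 1 × 10^7 MV4-11 cells in serum-free medium mixed 1:1 with Matrigel. Randomised on day 11 at mean 146–150 mm3 (n=10/group); oral hydrochloride salt once daily for 21 days in 0.5% methylcellulose/0.1% Tween-80. Doses are free-base equivalents; caliper twice weekly; ANOVA with Dunnett's test.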

[22] = tested on: MOLM-13; test: Antitumor activity against human MOLM-13 cells harboring FLT-3 ITD mutant xenografted in BALB/c nude mouse assessed as tumor growth inhibition at 150 mg/kg, […] relative to control; assay type: functional; details: MOLM-13, 168 h, route po, read-out: TGI
[23] = tested on: MOLM-13; test: Antitumor activity against human MOLM-13 cells harboring FLT-3 ITD mutant xenografted in BALB/c nude mouse assessed as decrease in metastatic incidence at 150 mg/kg, po bid administered daily for 7 days; assay type: functional; details: time 7 day

C1=N/C2=N/c3ccc(OCCN4CCCC4)c(c3)COC/C=C/COCc3cccc(c3)C(=C1)N2 [PACRITINIB]
Activity [1]: Dose-Dependent Effect | Activity [2]: 24.5% | Activity [3]: 0.94% | Activity [4]: 20.83% | Activity [5]: 4.18% | Activity [6]: 3.74% | Activity [7]: 1.06% | Activity [8]: 20.38% | Activity [9]: 15.1% | Activity [10]: Dose-Dependent Effect | Activity [11]: Dose-Dependent Effect | EC50 [12]: 268 nM | Activity [13]: Dose-Dependent Effect | IC50 [14]: 340 nM | IC50 [15]: 240 nM | IC50 [16]: 250 nM | IC50 [17]: 460 nM | IC50 [18]: 1330 nM | Activity [19]: Active | Activity [20]: Active | inhibition in vivo at 50 mg/kg [21]: 92% | inhibition in vivo at 150 mg/kg [22]: 83% | Activity [23]: 0.33

From ChEMBL document CHEMBL5715947 (Blood Cancer J, 2011)
